Test results from ChEMBL document CHEMBL4480406, “Discovery of an SSTR2-Targeting Maytansinoid Conjugate (PEN-221) with Potent Activity in Vitro and in Vivo” (J Med Chem, 2019).

Tests used:
NCI-H524 [1] = assay: Cytotoxicity in human NCI-H524 cells pre-incubated for 2 hrs followed by compound wash out and subsequently incubated for 70 hrs by Cell Titer Glo assay; assay type: functional, cell-based
How it was run: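 Cells were then spun, washed with fresh medium, resuspended and grown a further 70 h. Proliferation was read by CellTiter-Glo luminescence, and % inhibition calculated relative to vehicle. IC50 came from a four-parameter nonlinear fit.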

NCI-H524 [2] = assay: Cytotoxicity in human NCI-H524 cells pre-incubated for 2 hrs in presence of 100 uM octreotide followed by compound wash out and subsequently incubated for 70 hrs by Cell Titer Glo assay; assay type: functional, cell-based
How it was run: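 Octreotide receptor-blockade variant: NCI-H524 cells (5,000/well) were pretreated with octreotide acetate for 30 min, then given compound for 2 h in a ten-point three-fold series.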

[3] = Drug uptake in tumor of CrTac:NCr-Foxn1nu mouse xenografted with human NCI-H69 cells assessed as DM1 level at 1 mg/kg, iv measured after 24 hrs by LC-MS/MS analysis relative to DM1 alone; assay type: ADME, organism-based, Neoplasm; details: in vivo
How it was run: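 NCI-H69 subcutaneous tumors of 250-600 mm3 in nude mice, groups of 3, dosed i.v. Free DM1 was given in 10% propylene glycol/WFI, conjugates in 10% propylene glycol/5 mM citrate pH 4. Tumors were excised at 24 h and homogenized 1:4 (w/v) in 0.1 M ammonium bicarbonate pH 8.0. Homogenate was reduced with TCEP in acetonitrile (15 min, 37 °C), capped with 0.2 M NEM (15 min, 37 °C), and DM1-NEM quantified by LC-MS/MS against standards in blank tumor homogenate. Values were normalized to DM1 dose.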

[4] = target: T1, Somatostatin receptor type 2 (Homo sapiens, UniProt P30874); assay: Displacement of [125I]somatostatin from human SSTR2 expressed in CHO-K1 cell membranes after 240 mins
How it was run: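 Membranes from CHO-K1 cells stably expressing human SSTR2, prepared in modified HEPES pH 7.4. Nonspecific binding was defined with 1 µM somatostatin. Bound ligand was measured by filtration, 3 washes and counting. Six test concentrations were run, top 10 nM, in five-fold dilutions.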

[5] = target: T1, Somatostatin receptor type 2; assay: Binding affinity to human SSTR2 expressed in CHO-K1 cells assessed as induction of SSTR2 internalization after 4 hrs by chemiluminescent assay; assay type: cell-based

T1 sequence (P30874 whole entry): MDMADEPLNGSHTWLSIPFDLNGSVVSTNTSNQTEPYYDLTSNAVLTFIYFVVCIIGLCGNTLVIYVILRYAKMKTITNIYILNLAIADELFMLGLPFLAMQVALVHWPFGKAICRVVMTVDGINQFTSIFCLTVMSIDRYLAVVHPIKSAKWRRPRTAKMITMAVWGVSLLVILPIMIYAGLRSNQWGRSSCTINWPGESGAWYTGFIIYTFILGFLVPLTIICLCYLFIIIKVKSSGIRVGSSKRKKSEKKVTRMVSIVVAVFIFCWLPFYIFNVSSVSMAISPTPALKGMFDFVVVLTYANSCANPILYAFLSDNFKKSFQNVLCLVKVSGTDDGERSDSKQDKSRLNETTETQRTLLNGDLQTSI

Row | EC50 [5] [nM] | SMILES | IC50 (NCI-H524 [1]) [nM] | IC50 (NCI-H524 [2]) [nM] | Drug uptake [3] | Ki [4] [nM]
1 | – | COc1cc2cc(c1Cl)N(C)C(=O)C[C@H](OC(=O)[C@H](C)N(C)C(=O)CCSSCCNC(=O)[C@@H](NC(=O)[C@@H]1CSSC[C@H](NC(=O)[C@H](N)Cc3ccccc3)C(=O)N[C@@H](Cc3ccc(O)cc3)C(=O)N[C@H](Cc3c[nH]c4ccccc34)C(=O)N[C@@H](CCCCN)C(=O)N[C@@H]([C@@H](C)O)C(=O)N1)[C@@H](C)O)[C@@]1(C)O[C@H]1[C@H](C)[C@@H]1C[C@@](O)(NC(=O)O1)[C@H](OC)/C=C/C=C(\C)C2 | 44 | 528 | Active | –
2 | – | COc1cc2cc(c1Cl)N(C)C(=O)C[C@H](OC(=O)[C@H](C)N(C)C(=O)CCSSCCOc1ccc(C[C@@H](N)C(=O)N[C@H]3CSSC[C@@H](C(=O)N[C@H](C(=O)O)[C@@H](C)O)NC(=O)[C@H]([C@@H](C)O)NC(=O)[C@H](CCCCN)NC(=O)[C@@H](Cc4c[nH]c5ccccc45)NC(=O)[C@H](Cc4ccc(O)cc4)NC3=O)cc1)[C@@]1(C)O[C@H]1[C@H](C)[C@@H]1C[C@@](O)(NC(=O)O1)[C@H](OC)/C=C/C=C(\C)C2 | 15 | 198 | Active | 0.015
3 | 11 | CO[C@H]1C(=O)[C@]2(C)[C@@H](OC)C[C@H]3OC[C@@]3(OC(C)=O)[C@H]2[C@H](OC(=O)c2ccccc2)[C@]2(O)C[C@H](OC(=O)[C@H](OC(=O)OCCSSC[C@H](NC(=O)[C@@H]3CSSC[C@H](NC(=O)[C@H](N)Cc4ccccc4)C(=O)N[C@@H](Cc4ccc(O)cc4)C(=O)N[C@H](Cc4c[nH]c5ccccc45)C(=O)N[C@@H](CCCCN)C(=O)N[C@@H]([C@@H](C)O)C(=O)N3)C(N)=O)[C@@H](NC(=O)OC(C)(C)C)c3ccccc3)C(C)=C1C2(C)C | 7 | 14 | – | 0.97
4 | – | COc1cc2cc(c1Cl)N(C)C(=O)C[C@H](OC(=O)[C@H](C)N(C)C(=O)CCSSCCCN[C@H](Cc1ccccc1)C(=O)N[C@H]1CSSC[C@@H](C(=O)N[C@H](CO)[C@@H](C)O)NC(=O)[C@H]([C@@H](C)O)NC(=O)[C@H](CCCCN)NC(=O)[C@@H](Cc3c[nH]c4ccccc34)NC(=O)[C@H](Cc3ccccc3)NC1=O)[C@@]1(C)O[C@H]1[C@H](C)[C@@H]1C[C@@](O)(NC(=O)O1)[C@H](OC)/C=C/C=C(\C)C2 | 30 | 221 | Active | 0.12
5 | – | COc1cc2cc(c1Cl)N(C)C(=O)C[C@H](OC(=O)[C@H](C)N(C)C(=O)CCSSCCCN[C@H](Cc1ccccc1)C(=O)N[C@H]1CSSC[C@@H](C(=O)N[C@@H](Cc3c[nH]c4ccccc34)C(N)=O)NC(=O)[C@H](C(C)C)NC(=O)[C@H](CCCCN)NC(=O)[C@@H](Cc3c[nH]c4ccccc34)NC(=O)[C@H](Cc3ccc(O)cc3)NC1=O)[C@@]1(C)O[C@H]1[C@H](C)[C@@H]1C[C@@](O)(NC(=O)O1)[C@H](OC)/C=C/C=C(\C)C2 | 22 | 115 | Active | 0.19
6 | – | COc1cc2cc(c1Cl)N(C)C(=O)C[C@H](OC(=O)[C@H](C)N(C)C(=O)CCSSCCCN[C@H](Cc1ccccc1)C(=O)N[C@H]1CSSC[C@@H](C(=O)N[C@H](C(=O)O)[C@@H](C)O)NC(=O)[C@H]([C@@H](C)O)NC(=O)[C@H](CCCCN)NC(=O)[C@@H](Cc3c[nH]c4ccccc34)NC(=O)[C@H](Cc3ccc(O)cc3)NC1=O)[C@@]1(C)O[C@H]1[C@H](C)[C@@H]1C[C@@](O)(NC(=O)O1)[C@H](OC)/C=C/C=C(\C)C2 | 19 | 757 | Active | –
